Sampled rows, rich in hits. Any-hit rate of the full collection: about 1.9%.
Runt-CBFb FRET: Runt domain-CBFb interaction inhibition; Cerulean-Runt/Venus-CBFb FRET ratio 530/480, 1 h; AID 1496; inhibition, % at 20 µM; Q01196+Q13951; 220,000 tested, 0.46% active;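 active = inhibition over about 50% at 20 µM in the single-dose screen, limit read from the data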;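 also: 0% = DMSO wells and 100% = excess unlabeled CBFb competitor control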
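Buffer or medium: Tris pH 7.5 buffer with BSA. Assay system: Cerulean-labeled Runt domain protein. Amount: each fluorescent fusion protein 100 nM. Read-out basis: loss of energy transfer signal. Incubation: 1 h compound exposure, room temperature. Probe or stimulus: Venus-CBFb binding partner, 100 nM. Detection: FRET, excitation 422 nm, emission at 530 and 480 nm.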
Hck-Nef inh: blocks Nef-activated human Hck kinase. P08631. inhibition, % at 20 µM. 220,000 tested, 0.68% active. Recombinant Hck-YEEI plus Nef, Z-Lyte FRET kinase assay;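 active = Hck-Nef kinase inhibition above about 50%, limit read from the data; inactive = inhibition below that limit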;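 also: 0% = DMSO with Hck plus Nef and 100% = Hck alone without Nef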
Target sequence (P08631 whole entry, looked up): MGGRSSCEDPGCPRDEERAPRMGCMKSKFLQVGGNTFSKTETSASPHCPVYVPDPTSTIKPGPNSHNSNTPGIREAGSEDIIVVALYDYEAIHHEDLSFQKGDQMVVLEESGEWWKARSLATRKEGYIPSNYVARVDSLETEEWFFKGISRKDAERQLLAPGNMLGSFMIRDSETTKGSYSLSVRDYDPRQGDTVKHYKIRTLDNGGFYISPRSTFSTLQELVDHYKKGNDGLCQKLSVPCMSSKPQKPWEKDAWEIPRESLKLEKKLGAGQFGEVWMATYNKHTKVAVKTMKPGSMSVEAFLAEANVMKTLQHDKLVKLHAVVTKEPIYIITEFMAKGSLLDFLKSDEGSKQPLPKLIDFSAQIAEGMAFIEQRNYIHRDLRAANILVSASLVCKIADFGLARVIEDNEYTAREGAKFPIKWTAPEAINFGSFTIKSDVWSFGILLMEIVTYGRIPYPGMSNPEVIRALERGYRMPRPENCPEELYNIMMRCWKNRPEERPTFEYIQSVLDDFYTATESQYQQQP
RanGTP-Impb inh: disruptors of Ran-importin-beta complex formation – biochemical, FRET, CFP-Ran, YFP-importin-beta, homogeneous, primary screen; cell-free CFP-Ran/YFP-importin-beta FRET ratio; inhibition, % (test concentration not listed); 300,000 tested, 1.1% active;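 active = more than half of the replicate wells show a fall in the fluorescence ratio signal beyond about 16%, limit read from the data, passing the limit was not always enough; inconclusive = exactly half of the replicate wells pass the set limit; inactive = fewer than half of replicates pass the limit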;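 also: 0% = DMSO wells and 100% = Ran loaded with GDP instead of GTP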
Runt-SMMHC FRET: Runt domain-CBFb-SMMHC interaction inhibition; Q01196+Q13951; Cerulean-Runt/Venus-CBFb-SMMHC FRET ratio 530/480, 1 h; inhibition, % at 20 µM; 220,000 tested, 0.74% active; AID 1434;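 active = mean inhibition across duplicate retests at 20 µM reaching about 50%, limit read from the data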;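 also: 0% = DMSO wells and 100% = wells with excess untagged CBFb-SMMHC; inhibitors lower the FRET ratio by blocking Runt binding to CBFb-SMMHC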
RUNX1 CBFb TR: Runt-CBFb binding inhibition. 480 tested, 20% active. shares compounds with Runt-CBFb FRET. TR-FRET RUNX1 Runt domain-CBFb binding. inhibition, % at 20 µM; in the data active = inhibition above about 40%
Active calls of the source: *; i = inactive; ? = inconclusive; . = no result given.

SMILES | Runt-CBFb FRET | Hck-Nef inh | RanGTP-Impb inh | Runt-SMMHC FRET | RUNX1 CBFb TR
CC(C)c1ccccc1NC(=O)COC(=O)/C=C/c1cccc([N+](=O)[O-])c1 | 0 | 1 | -2 | 4 | .
COc1ccc(S(=O)(=O)N(C(=O)C(C)C)c2ccc3oc(=O)sc3c2)cc1 | 53* | 2 | 0 | 56* | 4
CN1CCc2c(sc3ncn4nc(-c5ccccc5O)nc4c23)C1 | 57* | 2 | . | 125* | -2
O=C(O)CN(C1CCCCC1)S(=O)(=O)c1ccc(F)cc1 | 0 | 23 | 4 | 2 | .
Fc1cccc(C[n+]2csc3ccccc32)c1 | 56* | -2 | 5 | 70 | -10
O=C(Oc1ccc(Br)cc1)c1n[nH]c(=O)c2ccccc12 | 0 | -6 | 0 | -3 | .
O=C(c1ccc([N+](=O)[O-])cc1)c1cc2ccc(O)cc2oc1=O | . | . | 2 | . | .
CCC12OC(=N)C(C#N)(C1C)C(C#N)(C#N)C(c1ccccc1)O2 (stereo unspecified) | 58* | 2 | 21* | 88* | 41*
Cc1nc2ccccn2c1-c1ccnc(=S)[nH]1 | 60* | -45 | 1 | 40 | 20
O=C1CCNc2ccc(-c3ccccc3)cc21 | 60* | -23 | -9 | -146 | 42*
CCOC(=O)c1c(/N=C/N(C)C)sc(/C=N/Nc2ccccc2)c1-c1ccccc1 | 71* | 9 | -14 | 131* | -12
Cc1cccc(NC(=O)C2CCN(C(=O)N3CCOc4ccccc43)CC2)c1C | . | . | 2 | . | .
COc1ccc(/C=C(/NC(=O)c2ccccc2)C(=O)N2CCOCC2)cc1OC | . | . | 0 | . | .
Nc1ccc(C#Cc2ccc3oc4ccccc4c(=O)c3c2)cc1 | . | . | -3 | . | .
CCCOC(=O)c1cc(-c2ccc(/C=C3/C(=O)N(C)C(=O)C(C#N)=C3C)o2)ccc1Cl | . | 24 | . | . | .
COc1ccc(C2c3sc(=O)[nH]c3SC3C4CCC(C4)C23)cc1 (stereo unspecified) | 14 | -2 | 5 | 4 | .
Nc1c2c(nc3ccccc13)CCCC2 | 0 | -5 | 4 | 1 | .
CCOC(=O)C1=C(N)OC2=C(C(=O)CC(C)(C)C2)C1c1ccccc1OC (stereo unspecified) | -2 | 2 | 0 | 2 | .
CCOC(=O)C1=C(C)N(c2ccc(OC)cc2)C(=O)/C1=C\c1ccc(O)c(OCC)c1 | 65* | -309 | -12 | -4 | 32
COc1ccc(CN2C=C3C(=O)C(C)(OC(=O)CCc4ccccc4)C(=O)C=C3C=C2c2ccc(C#N)cc2)cc1 (stereo unspecified) | 6 | 30 | 0 | 1 | .
COc1ccc(CCNC(=O)c2cc3c(=O)n4ccccc4nc3n(Cc3ccco3)c2=N)cc1OC | . | . | 13 | . | .
O=C(O)CSc1c2c(nc3cc(C(=O)N4CCOCC4)ccc13)CCCC2 | 59* | 0 | 31* | 102* | 31
O=C(COC(=O)c1ccc(Br)o1)Nc1cccc(S(=O)(=O)N2CCCCCC2)c1 | 3 | 3 | -1 | -3 | .
COc1cc(/C=N/Nc2snc(SC)c2C#N)ccc1O | 30 | 2 | 10 | 27 | .
Cc1ccc(Cn2cnc3ccccc32)cc1 | 54* | -2 | 0 | -2 | -13
SMILES | Runt-CBFb FRET | Hck-Nef inh | RanGTP-Impb inh | Runt-SMMHC FRET | RUNX1 CBFb TR
COc1ccc(-n2c(C)cc(/C=C3\SC(=O)NC3=O)c2C)cc1 | . | . | 0 | . | .
CCOC(=O)N/N=C/c1c(F)c(F)c(F)c(F)c1F | 50* | 4 | . | 1 | -14
CC1CCCCN1CCCNc1ccc(C(CC(N)=O)NC(=O)Cc2ccc(Cl)cc2)cc1[N+](=O)[O-] (stereo unspecified) | . | . | -2 | . | .
C/C(=N\Nc1nc(C)c(C)s1)c1ccc([N+](=O)[O-])cc1 | 3 | 24 | -1 | -2 | .
Cc1cccc2cc(C(c3nnnn3Cc3ccccc3)N3CCN(c4ccccc4)CC3)c(=O)[nH]c12 (stereo unspecified) | 51* | -1 | 6 | -1 | i
CC(C)(C)c1cc(C(=S)N2CCN(CCO)CC2)cc(C(C)(C)C)c1O | 52* | 2 | ? | 47 | 9
S=c1nccc(-c2ccc(Cl)cc2)[nH]1 | 56* | -49 | -2 | 12 | 41*
CC(C)c1ccc(O)c(NC(=S)NC(=O)c2ccc3c(c2)OCO3)c1 | . | . | -3 | . | .
CCc1ccc(CN2CCC(n3nccc3NC(=O)c3ccccc3Cl)CC2)cc1 | . | . | 4 | . | .
CCC(C(=O)NCCc1ccccc1OC)n1nc(C)c2c(C)n(-c3ccccc3)nc2c1=O (stereo unspecified) | . | . | -4 | . | .
NS(=O)(=O)c1ccc(NC(=S)N2CCN(c3cccc(Cl)c3)CC2)cc1 | 52* | 1 | -1 | 36 | 58*
CCC(OC(C)=O)c1cc2c(cc1[N+](=O)[O-])OCCO2 (stereo unspecified) | 3 | 18 | 3 | 0 | .
CN(C)CCCNC(=S)N1CCn2c(nc3ccccc32)C1 | 0 | 1 | 0 | -1 | .
CCN(CC)c1ccc(/C=C(/C#N)c2nc3ccccc3[nH]2)c(OC(C)C)c1 | -98 | -4 | -59 | -271 | .
O=C(CN1CCCCCC1)Nc1ccc(Cl)cn1 | . | . | 4 | . | .
COc1ccc(-n2c(SCC(N)=O)nc3sc4c(c3c2=O)CCC4)cc1 | -1 | 11 | 7 | -14 | .
CCOC(=O)c1c(-c2ccccc2)oc2ccc(OC(C)=O)cc12 | 52* | 1 | -2 | -1 | 29
CCOC(=O)N1CCN(C(=O)c2ccc3c(SCC(=O)O)c4c(nc3c2)CCCC4)CC1 | 2 | 18 | 0 | 2 | .
C/C(=N\NC(=O)c1c(C)nc2ccccn12)c1ccccc1F | . | . | -1 | . | .
CC(=O)N(c1ccc2oc(=O)sc2c1)S(=O)(=O)c1ccccc1 | 60* | 8 | 0 | 38 | 17
CCc1ccc2[nH]c3nc(C)cc(C)c3c(=O)c2c1 | 58* | 22 | 13 | 83* | -141
Cc1cc(C)n2nc3nc4c(cc3c2n1)CCCC4 | 65* | 16 | 5 | . | 63*
COCCOC(=O)c1c(NC(=O)CN2CCc3ccccc32)sc(C(N)=O)c1C | -1 | 8 | 1 | 2 | .
CCCCN(C(=O)c1ccc(S(=O)(=O)N2CCC(C)CC2)cc1)C1CCS(=O)(=O)C1 (stereo unspecified) | . | . | 0 | . | .
Cc1cc(N2CCOCC2)c2c(N)c(C)cc(C)c2n1 | 62* | 2 | . | 41 | -3
Oc1ccc(O)c(-c2cnns2)c1 | 71* | 4 | -1 | . | -17
COc1ccc(OC)c(S(=O)(=O)N(C(C)=O)c2ccc3oc(=O)sc3c2)c1 | 67* | 19 | -1 | . | 12
CCc1nc2ccccc2c(C(=O)OCC(=O)Nc2cccc(S(=O)(=O)N3CCOCC3)c2)c1C | -2 | 0 | -4 | -4 | .
CC(=O)Nc1ccc(S(=O)(=O)c2c(N)n(CCN3CCOCC3)c3nc4ccccc4nc23)cc1 | 30 | 31 | -2 | 10 | .
CN1c2ccsc2C(O)=C(C(=S)Nc2ccccc2)S1(=O)=O | 53* | 0 | 89* | 91* | 34

Screens: PubChem BioAssay, several laboratories
